The term inhibition in vivo denotes the percentage by which the read-out fell short of the control.

Activity, inhibition and inhibition in vivo data for two molecules are collected here from ChEMBL document CHEMBL3414437, “Synthesis of CDDO-amino acid-nitric oxide donor trihybrids as potential antitumor agents against both drug-sensitive and drug-resistant colon cancer” (J Med Chem, 2015).

Calls of active or inactive are those of the source. No cut-off for these calls is given here.

Data set [1] deals with T1, Broad substrate specificity ATP-binding cassette transporter ABCG2 (Homo sapiens, UniProt Q9UNQ0).
T1 sequence (Q9UNQ0 whole entry): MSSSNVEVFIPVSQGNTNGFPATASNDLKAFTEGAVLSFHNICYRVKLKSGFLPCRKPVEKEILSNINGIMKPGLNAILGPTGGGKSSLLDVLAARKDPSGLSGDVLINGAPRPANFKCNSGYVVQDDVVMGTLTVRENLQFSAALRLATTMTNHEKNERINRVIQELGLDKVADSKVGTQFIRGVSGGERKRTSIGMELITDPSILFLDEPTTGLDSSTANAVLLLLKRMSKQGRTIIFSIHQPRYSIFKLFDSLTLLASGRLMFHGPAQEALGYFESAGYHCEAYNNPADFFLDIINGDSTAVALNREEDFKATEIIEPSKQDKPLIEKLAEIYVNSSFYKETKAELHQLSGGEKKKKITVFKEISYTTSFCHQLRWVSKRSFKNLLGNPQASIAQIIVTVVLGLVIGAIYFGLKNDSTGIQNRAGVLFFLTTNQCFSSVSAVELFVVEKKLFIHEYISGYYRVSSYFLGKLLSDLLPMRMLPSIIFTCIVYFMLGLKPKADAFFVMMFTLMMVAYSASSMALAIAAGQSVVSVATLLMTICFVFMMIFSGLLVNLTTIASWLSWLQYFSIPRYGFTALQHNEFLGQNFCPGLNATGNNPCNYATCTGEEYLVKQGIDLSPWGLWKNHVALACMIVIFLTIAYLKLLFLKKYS
In words: Induction of nitrosylation of BCRP protein in FU-resistant human HCT8 cells at 0.25 to 1 uM incubated for 24 hrs by Western blotting method. Type of data set: cell-based. The settings on record: hct-8, 24 h. The method in brief:
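HCT-8/5-FU cells (1 × 10^6) treated in duplicate for 24 h with 0.25, 0.5 or 1 µM test compound or 1 µM reference, with or without PTIO. Lysates immunoprecipitated overnight at 4 °C with anti-nitrotyrosine antibody on protein G beads. Eluates blotted with specific anti-Pgp, anti-MRP1 or anti-BCRP antibodies and quantified by densitometry. Mean ± SD of three experiments.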
A general note: In western blotting, separated proteins are transferred to a membrane and probed.

Data set [2] concerns HCT-8. Kind of data set: Antiproliferative activity against human HCT8 cells assessed as inhibition of cell proliferation at 0.25 uM dosed 1 hr after NO scavenger carboxy-PTIO treatment and measured after 24 hrs by MTT assay. It counts as functional. A general note: Formazan colour is commonly taken as a measure of viable cells.
For data set [3], the target named is RAC-alpha serine/threonine-protein kinase (Homo sapiens) (UniProt P31749). In words: Inhibition of AKT protein phosphorylation in FU-resistant human HCT8 cells at 0.25 to 1 uM incubated for 24 hrs by Western blotting method. It counts as cell-based. The settings on record: HCT-8. The method, boiled down: (§1)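 Cells (1 x 10^6) grown 24 h in 6 cm dishes, then exposed in duplicate for 24 h to 0.25, 0.5 or 1 µM compound, with or without PTIO. Lysates (20 µg/lane) were run on 7.5% SDS-PAGE, blotted to PVDF and blocked in 5% milk. HRP secondaries with ECL detection; bands quantified by densitometry against β-actin or GAPDH. Three separate experiments, mean ± SD.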

Data set [4] is described as follows: Antitumor activity against FU-resistant human HCT8 cells xenografted in nude BALB/c mouse assessed as reduction in tumor weight at 35.7 umol/kg administered as via oral gavage daily for 21 days. It counts as functional. The settings on record: HCT-8, po, 504 h. The method in brief: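 Male BALB/c nude mice, 6–8 weeks old, inoculated s.c. in the right flank with HCT-8/5-FU cells (2 × 10^6). Once tumors reached 180–200 mm3 (days 9–11), mice were randomized (n = 8) to daily oral gavage for 21 days in cremophor-EL/DMSO/PBS (1:1:8). Tumor volume = W2(L/2), caliper-measured every other day, blinded; tumors weighed at end.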
In general terms: In xenograft studies the graft and the host belong to different species.

Data set [5] relates to Mus musculus. In words: Toxicity in nude BALB/c mouse xenografted with FU-resistant human HCT8 cells assessed as abnormal color changes in kidney at 17.8 to 35.7 umol/kg administered as via oral gavage daily for 21 days. The conditions noted are these: in vivo, 504 h. Type of data set: organism-based, HCT-8. The method in brief:
(§2)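 Male BALB/c nude mice aged 6-8 weeks, implanted s.c. in the right flank with HCT-8/5-FU cells (2 × 10^6). Once tumors reached 180-200 mm3 (days 9-11), randomized to daily gavage for 21 days in cremophor-EL/DMSO/PBS (1:1:8), 0.2 mL. At the end, liver, kidney, lung and heart checked for size, colour and weight. n = 8 per group.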

Data set [6] deals with HCT-8. In words: Induction of apoptosis in human HCT8 cells incubated for 24 hrs by FITC-Annexin-V and propidium iodide staining based flow cytometry. Type of data set: functional, cell-based.
Data set [7] deals with Mus musculus. Kind of data set: Toxicity in nude BALB/c mouse xenografted with FU-resistant human HCT8 cells assessed as abnormal size changes in kidney at 17.8 to 35.7 umol/kg administered as via oral gavage daily for 21 days. Type of data set: organism-based, HCT-8. The conditions noted are these: in vivo, 504 h. The method, boiled down: as §2
Data set [8] concerns Mus musculus. In words: Toxicity in nude BALB/c mouse xenografted with FU-resistant human HCT8 cells assessed as body weight level at 35.7 umol/kg administered as via oral gavage daily for 21 days (reference value: 21.1 +/- 1.5 g). It counts as organism-based, HCT-8. The settings on record: in vivo, 504 h. The method in brief:
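Male BALB/c nude mice, 6-8 weeks old, inoculated s.c. in right flank with HCT-8/5-FU cells (2 × 10^6/mouse). Once tumors reached 180-200 mm3 (9-11 days post-implantation), mice were randomized and dosed by gavage daily for 21 consecutive days in cremophor-EL/DMSO/PBS (1:1:8) (vehicle alone 0.2 mL). Body weights recorded on day 1 and day 21. Organ size, color and weights were inspected for liver, kidney, lung and heart. n = 8 per group; mean ± SD.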

The test system of data set [9] is Mus musculus. Kind of data set: Toxicity in nude BALB/c mouse xenografted with FU-resistant human HCT8 cells assessed as abnormal size changes in heart at 59.4 umol/kg administered as via oral gavage daily for 21 days. Type of data set: organism-based, HCT-8. The conditions noted are these: in vivo, 504 h. The method, boiled down:
as §2

The target in data set [10] is RAC-alpha serine/threonine-protein kinase (Homo sapiens) (UniProt P31749). In words: Inhibition of AKT protein phosphorylation in FU-resistant human HCT8 cells at 1 uM incubated for 24 hrs by Western blotting method. It counts as cell-based. The conditions noted are these: HCT-8. The method in brief: as §1
Data set [11] concerns HCT-8. In words: Inhibition of P-gp protein expression in FU-resistant human HCT8 cells at 1 uM incubated for 24 hrs by Western blotting method. Type of data set: functional, cell-based. The method in brief: as §1
Data set [12] has as its system Mus musculus. In words: Toxicity in nude BALB/c mouse xenografted with FU-resistant human HCT8 cells assessed as abnormal color changes in liver at 59.4 umol/kg administered as via oral gavage daily for 21 days. Type of data set: organism-based, HCT-8. The settings on record: in vivo, 504 h. The method in brief: as §2
Data set [13] concerns HCT-8. Kind of data set: Inhibition of ERK protein phosphorylation in human HCT8 cells at 1 uM incubated for 24 hrs by Western blotting method. Type of data set: cell-based. The method, boiled down: as §1
For data set [14], the system named is Mus musculus. In words: Toxicity in nude BALB/c mouse xenografted with FU-resistant human HCT8 cells assessed as abnormal weight changes in kidney at 59.4 umol/kg administered as via oral gavage daily for 21 days. Type of data set: organism-based, HCT-8. The settings on record: in vivo, 504 h. The method, boiled down: as §2
For data set [15], the system named is HCT-8. Kind of data set: Inhibition of MRP1 protein expression in FU-resistant human HCT8 cells at 1 uM incubated for 24 hrs by Western blotting method. Type of data set: functional, cell-based. The method, boiled down:
as §1

Data set [16] deals with Mus musculus. In words: Toxicity in nude BALB/c mouse xenografted with FU-resistant human HCT8 cells assessed as abnormal size changes in lung at 59.4 umol/kg administered as via oral gavage daily for 21 days. The conditions noted are these: in vivo, 504 h. Type of data set: organism-based, HCT-8. The method in brief:
as §2

Sequence of RAC-alpha serine/threonine-protein kinase (Homo sapiens) (P31749 whole entry): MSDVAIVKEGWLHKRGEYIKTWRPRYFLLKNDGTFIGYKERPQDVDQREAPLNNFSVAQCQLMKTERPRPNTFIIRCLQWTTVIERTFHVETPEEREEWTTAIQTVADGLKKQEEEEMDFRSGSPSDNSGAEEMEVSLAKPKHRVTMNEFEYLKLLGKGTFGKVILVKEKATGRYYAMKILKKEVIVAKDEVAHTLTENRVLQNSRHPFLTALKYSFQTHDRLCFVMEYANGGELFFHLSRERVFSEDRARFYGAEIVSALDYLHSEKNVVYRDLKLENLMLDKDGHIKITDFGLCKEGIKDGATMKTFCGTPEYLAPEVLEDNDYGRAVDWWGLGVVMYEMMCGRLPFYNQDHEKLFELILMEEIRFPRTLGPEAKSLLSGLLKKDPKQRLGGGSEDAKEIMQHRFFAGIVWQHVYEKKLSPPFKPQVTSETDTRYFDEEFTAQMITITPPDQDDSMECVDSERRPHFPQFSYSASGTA

With `CC1(C)CC[C@]2(C(=O)NCC(=O)OCC#CCOc3no[n+]([O-])c3S(=O)(=O)c3ccccc3)CC[C@]3(C)[C@H](C(=O)C=C4[C@@]5(C)C=C(C#N)C(=O)C(C)(C)[C@@H]5CC[C@]43C)[C@@H]2C1`, the Activity entry in [1] was “Dose-dependent effect”; with Mus musculus [5] it was “Non-toxic”; in the data set on HCT-8 [6], “Dose-dependent effect”; in the data set with Mus musculus [7], “Non-toxic”; in the data set with Mus musculus [8], 16.7 g. Further, the inhibition result in the data set on HCT-8 [2] is “inactive”. The inhibition result in data set [3] was “Dose-dependent effect”. In addition, in data set [4], the inhibition in vivo at 35.7 µmol/kg turned out to be 60.8%.

With `COC(=O)[C@]12CCC(C)(C)C[C@H]1[C@H]1C(=O)C=C3[C@@]4(C)C=C(C#N)C(=O)C(C)(C)[C@@H]4CC[C@@]3(C)[C@]1(C)CC2` [BARDOXOLONE METHYL], the Activity result in the data set on Mus musculus [9], with Mus musculus [12], with Mus musculus [14] and in the data set on Mus musculus [16] was “Non-toxic” in each case. Besides, the inhibition entry (in [10]; with HCT-8 [13]) was “Active” each time. Besides, the inhibition result in the data set on HCT-8 [11] and in the data set with HCT-8 [15] was “inactive” each time.
